Experiment [1] relates to INS1. As to the kind of experiment: Cytoprotective activity in rat INS-1 cells assessed as protection against tunicamycin-induced ER stress-mediated reduction in cell viability after 3 days by CellTiter-Glo assay relative tunicamycin. It is filed as functional. The note with it: INS1, 72 h. The essentials: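 INS-1 cells, 3×10^3 per well, were co-treated with tunicamycin 0.1 μg/mL and compound for 72 h. Viability was read as intracellular ATP by luminescence and expressed as fold of no-tunicamycin cells. EC50 and maximum activity were taken as the increase in viability versus tunicamycin alone. Triplicate wells, three independent experiments.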
A general note: Cellular ATP, detected with luciferase, serves as a proxy for viable cell number.

Experiment [2] concerns INS1. As to the kind of experiment: Cytoprotective activity in rat INS-1 cells assessed as protection against tunicamycin-induced ER stress-mediated reduction in cell viability after 3 days by CellTiter-Glo assay. The note with it: INS1, 72 h.
The target of experiment [3] is T1, Eukaryotic translation initiation factor 2-alpha kinase 3 (Rattus norvegicus) (UniProt Q9Z1Z1).
T1 sequence (whole entry): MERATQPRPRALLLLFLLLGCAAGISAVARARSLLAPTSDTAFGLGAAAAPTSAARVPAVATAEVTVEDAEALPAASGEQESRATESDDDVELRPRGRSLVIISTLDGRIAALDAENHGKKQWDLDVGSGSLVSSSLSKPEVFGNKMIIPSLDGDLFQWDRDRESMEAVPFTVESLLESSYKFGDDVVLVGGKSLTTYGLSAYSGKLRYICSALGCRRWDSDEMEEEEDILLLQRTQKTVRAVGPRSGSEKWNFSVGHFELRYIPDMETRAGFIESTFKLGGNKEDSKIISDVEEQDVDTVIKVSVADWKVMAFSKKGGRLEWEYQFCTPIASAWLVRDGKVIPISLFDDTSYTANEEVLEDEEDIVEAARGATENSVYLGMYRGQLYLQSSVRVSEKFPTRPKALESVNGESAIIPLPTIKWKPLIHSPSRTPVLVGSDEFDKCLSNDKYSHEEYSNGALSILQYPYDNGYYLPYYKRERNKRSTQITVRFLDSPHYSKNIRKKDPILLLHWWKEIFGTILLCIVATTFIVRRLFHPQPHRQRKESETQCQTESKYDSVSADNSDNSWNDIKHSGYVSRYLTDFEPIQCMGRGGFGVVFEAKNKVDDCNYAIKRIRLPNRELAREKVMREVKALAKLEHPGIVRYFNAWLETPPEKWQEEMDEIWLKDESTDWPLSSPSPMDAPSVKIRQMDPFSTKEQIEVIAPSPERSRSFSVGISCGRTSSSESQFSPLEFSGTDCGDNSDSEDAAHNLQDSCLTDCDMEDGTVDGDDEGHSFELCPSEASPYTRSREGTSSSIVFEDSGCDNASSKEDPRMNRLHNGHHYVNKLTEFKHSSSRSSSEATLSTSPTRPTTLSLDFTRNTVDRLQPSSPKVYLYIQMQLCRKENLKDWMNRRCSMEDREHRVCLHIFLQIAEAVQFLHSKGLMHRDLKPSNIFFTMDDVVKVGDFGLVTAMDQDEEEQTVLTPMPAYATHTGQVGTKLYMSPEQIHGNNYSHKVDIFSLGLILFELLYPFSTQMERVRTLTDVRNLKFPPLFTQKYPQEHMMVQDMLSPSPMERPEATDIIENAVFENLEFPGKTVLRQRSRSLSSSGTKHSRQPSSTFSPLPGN
As to the kind of experiment: Inhibition of tunicamycin ER stress-induced PERK activation in rat INS-1 cells assessed as suppression of tunicamycin-induced increase in ATF4 protein levels up to 10 uM after 8 hrs by Western blot analysis. It is filed as cell-based. The method, boiled down:
(§1)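 INS-1 cells were exposed to tunicamycin 0.1 μg/mL with compound or DMSO for 8 h. Lysates were immunoblotted for ATF4 and CHOP (1:1000). Bands were quantified by densitometry and normalized to α-tubulin; 3 independent experiments.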
On the technique in general: Immunoblotting shows a protein as a band on a membrane.

Experiment [4] deals with T1, Eukaryotic translation initiation factor 2-alpha kinase 3 (Rattus norvegicus). The experiment in a line: Inhibition of tunicamycin ER stress-induced PERK activation in rat INS-1 cells assessed as suppression of tunicamycin-induced increase in CHOP protein levels up to 10 uM after 8 hrs by Western blot analysis. It is filed as cell-based. The method, boiled down: as §1

For experiment [5], the target named is T2, Cyclic AMP-dependent transcription factor ATF-6 alpha (Rattus norvegicus) (UniProt G3V909).
T2 sequence (whole entry): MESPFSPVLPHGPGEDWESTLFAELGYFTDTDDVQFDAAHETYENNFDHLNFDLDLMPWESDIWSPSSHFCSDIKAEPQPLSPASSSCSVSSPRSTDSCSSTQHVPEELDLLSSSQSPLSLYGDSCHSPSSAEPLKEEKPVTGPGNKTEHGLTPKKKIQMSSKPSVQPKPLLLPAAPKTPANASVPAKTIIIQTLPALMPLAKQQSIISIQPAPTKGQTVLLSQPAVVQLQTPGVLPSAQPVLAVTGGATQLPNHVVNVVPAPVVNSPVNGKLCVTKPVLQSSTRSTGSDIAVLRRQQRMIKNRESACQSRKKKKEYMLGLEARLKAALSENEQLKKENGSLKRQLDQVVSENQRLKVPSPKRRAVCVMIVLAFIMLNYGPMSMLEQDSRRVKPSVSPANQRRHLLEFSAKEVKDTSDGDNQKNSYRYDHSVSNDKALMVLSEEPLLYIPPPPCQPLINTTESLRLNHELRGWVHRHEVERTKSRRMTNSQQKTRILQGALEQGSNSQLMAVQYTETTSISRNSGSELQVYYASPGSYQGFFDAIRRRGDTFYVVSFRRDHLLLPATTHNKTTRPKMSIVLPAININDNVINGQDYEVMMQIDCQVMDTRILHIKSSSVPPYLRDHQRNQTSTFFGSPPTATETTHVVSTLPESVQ
As to the kind of experiment: Inhibition of tunicamycin ER stress-induced ATF6 activation in rat INS-1 cells assessed as suppression of increase in Bip mRNA levels up to 10 uM after 8 hrs by qRT-PCR analysis. It is filed as cell-based. The method, boiled down:
(§2)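 INS-1 cells, 4×10^5 per well, were exposed to tunicamycin 0.1 μg/mL with compound or DMSO for 8 h. qRT-PCR for ATF4, CHOP, Bip, GRP94, or spliced XBP1 using splicing-specific primers. Values were normalized to cyclophilin A by ΔΔCt and given as fold over untreated control. Triplicate wells, 3 independent experiments.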
A general note: Real-time PCR tracks product formation cycle by cycle.

Experiment [6] deals with T2, Cyclic AMP-dependent transcription factor ATF-6 alpha (Rattus norvegicus). As to the kind of experiment: Inhibition of tunicamycin ER stress-induced ATF6 activation in rat INS-1 cells assessed as suppression of increase in […] mRNA levels up to 10 uM after 8 hrs by qRT-PCR analysis. The experiment is classed as cell-based. The method, boiled down: as §2

pEC50: −log10 of the molar value. Active and inactive are the calls of the source. No cut-off for these calls is given here. Some results are limits rather than exact numbers.

`O=C(NCCc1ccccc1)c1cccc(F)c1`: the Emax in the experiment with INS1 [1] was < 0%.
As a reminder, the pEC50 is the EC50 on a negative log10 scale, so that one unit is a factor of ten. `O=C(NCCc1ccccc1)c1ccc(F)c(F)c1F`: the pEC50 with INS1 [2] was 5.00. In addition, in the experiment with INS1 [1], the Emax is 23%.
Consider `Nc1cccc(C(=O)NCCc2ccccc2)c1`, for which the Emax in the experiment with INS1 [1] is < 0%.
Regarding `O=C(NCc1ccccc1Cl)c1ccc(CN2CCCCC2)cc1`, in the experiment on INS1 [2], the pEC50 is 4.89. The Emax in the experiment with INS1 [1] came out at 87%.
Take `O=C(NCc1cccc(Cl)c1)c1ccc(CN2CCCCC2)cc1`: the pEC50 in the experiment on INS1 [2] is 5.66. For the same molecule, the Emax with INS1 [1] is 80%.
Taken in the same sequence, the figures for `O=C(NCc1cccc(Br)c1)c1ccc2c(c1)OCCO2` were 5.26 and 69%.
Taken in the same sequence, the figures for `O=C(NCc1ccccc1Cl)c1cccc(CN2CCCCC2)c1` were 5.69 and 93%.
In the same order, the values of `O=C(NCCc1ccc(Cl)cc1)c1ccc(CN2CCCCC2)cc1` are 4.68 and 82%.
As for `COc1ccccc1CCNC(=O)c1ccc2c(c1)OCCO2`, in the experiment with INS1 [2], the pEC50 is < 4.52. The Emax in the experiment with INS1 [1] was found to be 29%.
In the same order, the values of `CN(C)S(=O)(=O)c1ccc(C(=O)NCCc2ccccc2)cc1` are 4.72 and 37%.
Taken in the same sequence, the figures for `COc1ccc(CCNC(=O)c2ccc3c(c2)OCCO3)cc1` were < 4.52 and 26%.
Taken in the same sequence, the figures for `O=C(NCCc1ccc(Cl)c(Cl)c1)c1ccc(CN2CCCCC2)cc1` were 4.62 and 71%.
For `O=C(NCCc1cccc(Cl)c1)c1ccc2c(c1)OCO2`, the pEC50 in the experiment with INS1 [2] was 4.60. Moreover, in the experiment on INS1 [1], the Emax is 41%.
Taken in the same sequence, the figures for `O=C(NCc1ccc(Cl)cc1)c1ccc(CN2CCCCC2)cc1` were 5.02 and 77%.
Regarding `Cc1ccccc1C(=O)NCCc1ccccc1`, the Emax in the experiment on INS1 [1] came to 6%.
As to `O=C(NCc1ccc(Cl)c(Cl)c1)c1ccc(CN2CCCCC2)cc1`, the pEC50 in the experiment on INS1 [2] was 5.74. Further, the Emax with INS1 [1] came out at 78%.
In the same order, the values of `O=C(NCc1ccc(Cl)cc1)c1cccc(CN2CCCCC2)c1` are 6.62 and 93%.
As to `CC(C)Sc1ccccc1C(=O)NCCc1ccccc1`, the pEC50 in the experiment on INS1 [2] was < 4.52. Also, the Emax with INS1 [1] was determined as 30%.
Turning to `O=C(NCc1ccccc1)c1cccc(CN2CCCCC2)c1`, the pEC50 with INS1 [2] was 6.46. The Emax in the experiment on INS1 [1] is 95%.
Taken in the same sequence, the figures for `O=C(NCCc1ccccc1)c1ccc(CN2CCCCC2)cc1` were 4.68 and 87%.
In the same order, the values of `O=C(NCc1ccc(Cl)c(Cl)c1)c1ccc2c(c1)OCCO2` are 5.44 and 68%.
In the same order, the values of `O=C(NCc1cccc(Br)c1)c1ccc(CN2CCCCC2)cc1` are 5.31 and 81%.
Consider `O=C(NCc1ccc(Cl)cc1)c1ccc2c(c1)OCCO2`, for which, in the experiment with INS1 [2], the pEC50 is 5.55. Moreover, the Emax with INS1 [1] stood at 69%.
Turning to `COc1ccc(C(=O)NCCc2cccc(Cl)c2)cc1OC`, in the experiment with INS1 [2], the negative logarithm of the EC50 (pEC50) is 4.62. For the same molecule, the Emax with INS1 [1] was 46%.
Taken in the same sequence, the figures for `O=C(NCc1ccccc1Br)c1ccc2c(c1)OCCO2` were 4.60 and 38%.
With `O=C(NCc1cccc(Cl)c1)c1cccc(CN2CCCCC2)c1`, the negative logarithm of the EC50 (pEC50) in the experiment with INS1 [2] is 6.39. Further, the Emax in the experiment with INS1 [1] turned out to be 90%.
In the same order, the values of `O=C(NCc1ccccc1Cl)c1ccc2c(c1)OCCO2` are 4.60 and 43%.
Take `O=C(NCCc1ccccc1)c1cc(F)c(F)c(F)c1F`: the Emax with INS1 [1] was < 0%.
`COc1ccc(C(=O)NCCc2ccccc2)cc1C`: the pEC50 with INS1 [2] is 4.82. Also, the Emax with INS1 [1] stood at 56%.
With `O=C(NCCc1ccccc1)c1ccc2c(c1)OCCO2`, the pEC50 in the experiment with INS1 [2] is 4.72. Further, the Emax in the experiment with INS1 [1] amounted to 47%.
Taken in the same sequence, the figures for `C#CCOc1ccc(C(=O)NCCc2ccccc2)cc1` were < 4.52 and 54%.
Taken in the same sequence, the figures for `O=C(NCCc1ccc(Cl)cc1)c1ccc2c(c1)OCCO2` were 4.82 and 51%.
For `O=C(NCCc1ccccc1)c1ccc(CN2CCCC2)cc1`, the negative logarithm of the EC50 (pEC50) in the experiment with INS1 [2] was 4.96. Further, in the experiment with INS1 [1], the Emax is 31%.
Taken in the same sequence, the figures for `Cc1ccc(C(=O)NCCc2ccccc2)cc1` were 4.70 and 25%.
`COc1ccc(CCNC(=O)c2ccc3c(c2)OCCO3)cc1OC`: the negative logarithm of the EC50 (pEC50) in the experiment on INS1 [2] is < 4.52. For the same molecule, the Emax in the experiment on INS1 [1] stood at 5%. Also, the inhibition entry in experiment [3], in experiment [4], in experiment [5] and in experiment [6] was “inactive” each time.
With `O=C(NCc1ccc(Cl)cc1)c1ccccc1CN1CCCCC1`, the pEC50 with INS1 [2] was 5.16. In the experiment on INS1 [1], the Emax was 73%.
For `CCOc1cccc(C(=O)NCCc2ccccc2)c1`, in the experiment with INS1 [2], the pEC50 was 4.59. The Emax with INS1 [1] is 49%.
As to `O=C(NCCc1cccc(Cl)c1)c1ccc2c(c1)OCCO2`, in the experiment on INS1 [2], the pEC50 is 4.68. The Emax with INS1 [1] is 42%.
In the same order, the values of `O=C(NCc1cccc(Cl)c1)c1ccc2c(c1)OCCO2` are 5.02 and 57%.
Taken in the same sequence, the figures for `O=C(NCc1cccc(C(F)(F)F)c1)c1cccc(CN2CCCCC2)c1` were 6.60 and 91%.
In the same order, the values of `O=C(NCCc1ccccc1)c1ccc(Cl)c(Cl)c1` are 4.77 and 42%.
As to `COc1cccc(CNC(=O)c2cccc(CN3CCCCC3)c2)c1`, the negative logarithm of the EC50 (pEC50) in the experiment with INS1 [2] was 6.02. The Emax in the experiment with INS1 [1] came out at 92%.
Taken in the same sequence, the figures for `COc1ccc(CNC(=O)c2cccc(CN3CCCCC3)c2)cc1` were 5.95 and 93%.
In the case of `O=C(NCCc1ccccc1)c1cccc([N+](=O)[O-])c1`, in the experiment with INS1 [1], the Emax is < 0%.
`O=C(NCCc1ccc(F)cc1)c1ccc2c(c1)OCCO2`: the pEC50 with INS1 [2] is 4.68. For the same molecule, the Emax in the experiment on INS1 [1] came to 50%.
In the case of `CS(=O)(=O)Nc1cccc(C(=O)NCCc2ccccc2)c1`, the negative-log EC50 (pEC50) in the experiment on INS1 [2] was 4.60. Moreover, in the experiment on INS1 [1], the Emax came to 24%.

Values taken from ChEMBL document CHEMBL4038317, “Discovery of a Benzamide Derivative That Protects Pancreatic β-Cells against Endoplasmic Reticulum Stress” (J Med Chem, 2017).
